Data published in ChEMBL document CHEMBL1142962, “Antiproliferative prenylated stilbenes and flavonoids from Macaranga alnifolia from the Madagascar rainforest” (J Nat Prod, 2007).

Key:
Format in all cases: functional
A549 = assay: Growth inhibition of A549/ATCC cells; conditions: Homo sapiens, read-out: Log TGI (converted)
NCI-H522 = assay: Growth inhibition of NCI-H522 cells; conditions: Homo sapiens
Summary of the method: (§1)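 Tested in the NCI 60 human tumour cell line screen, which was run by NCI. The value for each line is the GI50, the concentration giving 50% growth inhibition. Results are also shown as a mean graph across the full panel.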

RPMI-8226 = assay: Growth inhibition of RPMI8226 cells; conditions: Homo sapiens
KM12 = assay: Growth inhibition of KM12 cells; conditions: Homo sapiens
MDA-MB-435 = assay: Growth inhibition of MDA-MB-435 cells; conditions: Homo sapiens
K562 = assay: Growth inhibition of K562 cells; conditions: Homo sapiens; summary of the method: as §1
SK-MEL-28 = assay: Growth inhibition of SK-MEL-28 cells; conditions: Homo sapiens; summary of the method: as §1
HCT-15 = assay: Growth inhibition of HCT15 cells; conditions: Homo sapiens
NCI-H322M = assay: Growth inhibition of NCI-H322M cells; conditions: Homo sapiens
UACC-62 = assay: Growth inhibition of UACC62 cells; conditions: Homo sapiens
A498 = assay: Growth inhibition of A498 cells; conditions: Homo sapiens; summary of the method: as §1
MCF7 = assay: Growth inhibition of MCF7 cells; conditions: Homo sapiens; summary of the method: as §1
SN12C = assay: Growth inhibition of SN12C cells; conditions: Homo sapiens; summary of the method: as §1
CAKI-1 = assay: Growth inhibition of CAKI1 cells; conditions: Homo sapiens; summary of the method: as §1
HOP-62 = assay: Growth inhibition of HOP62 cells; conditions: Homo sapiens
SW-620 = assay: Growth inhibition of SW620 cells; conditions: Homo sapiens; summary of the method: as §1
M14 = assay: Growth inhibition of M14 cells; conditions: Homo sapiens; summary of the method: as §1
786-0 = assay: Growth inhibition of 786-0 cells; conditions: Homo sapiens
MDA-MB-231 = assay: Growth inhibition of MDA-MB-231/ATCC cells; conditions: Homo sapiens; summary of the method: as §1
DU-145 = assay: Growth inhibition of DU145 cells; conditions: Homo sapiens; summary of the method: as §1
TK-10 = assay: Growth inhibition of TK10 cells; conditions: Homo sapiens
UO-31 = assay: Growth inhibition of UO31 cells; conditions: Homo sapiens
NCI/ADR-RES = assay: Growth inhibition of NCI/ADR-RES cells; conditions: Homo sapiens
PC-3 = assay: Growth inhibition of PC3 cells; conditions: Homo sapiens
HT-29 = assay: Growth inhibition of HT29 cells; conditions: Homo sapiens; summary of the method: as §1
ACHN = assay: Growth inhibition of ACHN cells; conditions: Homo sapiens
OVCAR-4 = assay: Growth inhibition of OVCAR4 cells; conditions: Homo sapiens
[1] = read-out: Log LC50 (the source's name) (converted)

## COc1cc(/C=C/c2cc(O)c(CC=C(C)C)c(O)c2)cc2c1O[C@]1(C)C[C@@H](O)[C@@H](O)C(C)(C)[C@H]1C2 [SCHWEINFURTHIN E]
A549
  TGI: 12.6 µM
NCI-H522
  GI50: 2 µM
NCI-H522; [1]
  CC50: > 100 µM
NCI-H522; read-out: Log TGI (converted)
  TGI: > 100 µM
RPMI-8226
  GI50: < 0.01 µM
RPMI-8226; [1]
  CC50: > 100 µM
RPMI-8226; read-out: Log TGI (converted)
  TGI: 0.0525 µM
KM12
  GI50: 0.457 µM
KM12; [1]
  CC50: 9.55 µM
KM12; read-out: Log TGI (converted)
  TGI: 2.24 µM
MDA-MB-435
  GI50: 0.123 µM
MDA-MB-435; [1]
  CC50: 8.71 µM
MDA-MB-435; read-out: Log TGI (converted)
  TGI: 1.95 µM
K562
  GI50: < 0.01 µM
K562; read-out: Log TGI (converted)
  TGI: 0.692 µM
SK-MEL-28
  GI50: 0.372 µM
SK-MEL-28; [1]
  CC50: > 100 µM
SK-MEL-28; read-out: Log TGI (converted)
  TGI: 5.25 µM
HCT-15
  GI50: 0.603 µM
HCT-15; [1]
  CC50: 26.9 µM
HCT-15; read-out: Log TGI (converted)
  TGI: 3.63 µM
NCI-H322M
  GI50: 0.288 µM
NCI-H322M; [1]
  CC50: 13.8 µM
NCI-H322M; read-out: Log TGI (converted)
  TGI: 2.24 µM
UACC-62
  GI50: < 0.01 µM
UACC-62; [1]
  CC50: 4.07 µM
UACC-62; read-out: Log TGI (converted)
  TGI: 0.372 µM
A498
  LC50: > 100 µM
A498; read-out: GI50
  GI50: < 0.01 µM
A498; read-out: Log TGI (converted)
  TGI: < 0.01 µM
A498; read-out: TGI
  TGI: < 0.01 µM
A498; read-out: pGI50 (converted)
  GI50: < 0.01 µM
MCF7
  GI50: 0.0617 µM
MCF7; [1]
  CC50: > 100 µM
MCF7; read-out: Log TGI (converted)
  TGI: 26.9 µM
SN12C
  GI50: 2.09 µM
SN12C; [1]
  CC50: 34.7 µM
SN12C; read-out: Log TGI (converted)
  TGI: 7.59 µM
CAKI-1; read-out: GI50
  GI50: < 0.01 µM
CAKI-1; [1]
  CC50: 0.55 µM
CAKI-1; read-out: Log TGI (converted)
  TGI: < 0.01 µM
CAKI-1; read-out: TGI
  TGI: < 0.01 µM
CAKI-1; read-out: pGI50 (converted)
  GI50: < 0.01 µM
HOP-62
  GI50: < 0.01 µM
HOP-62; [1]
  CC50: 7.76 µM
HOP-62; read-out: Log TGI (converted)
  TGI: 0.0759 µM
SW-620
  GI50: 0.11 µM
SW-620; [1]
  CC50: > 100 µM
SW-620; read-out: Log TGI (converted)
  TGI: 2.04 µM
M14
  GI50: < 0.01 µM
M14; [1]
  CC50: 4.27 µM
M14; read-out: Log TGI (converted)
  TGI: 0.288 µM
786-0
  GI50: < 0.01 µM
786-0; [1]
  CC50: 9.77 µM
786-0; read-out: Log TGI (converted)
  TGI: 1.07 µM
MDA-MB-231
  GI50: 0.851 µM
MDA-MB-231; [1]
  CC50: 26.3 µM
MDA-MB-231; read-out: Log TGI (converted)
  TGI: 3.47 µM
DU-145
  GI50: 0.468 µM
DU-145; [1]
  CC50: 72.4 µM
DU-145; read-out: Log TGI (converted)
  TGI: 14.1 µM
TK-10; [1]
  CC50: 18.6 µM
TK-10; read-out: Log TGI (converted)
  TGI: 2.63 µM
UO-31
  GI50: 0.105 µM
UO-31; [1]
  CC50: > 100 µM
UO-31; read-out: Log TGI (converted)
  TGI: > 100 µM
NCI/ADR-RES
  GI50: 2.24 µM
NCI/ADR-RES; [1]
  CC50: 50.1 µM
NCI/ADR-RES; read-out: Log TGI (converted)
  TGI: 6.61 µM
PC-3
  GI50: 0.138 µM
PC-3; [1]
  CC50: 47.9 µM
PC-3; read-out: Log TGI (converted)
  TGI: 9.55 µM
HT-29
  GI50: 1.29 µM
HT-29; [1]
  CC50: > 100 µM
ACHN
  GI50: 0.372 µM
ACHN; [1]
  CC50: 13.2 µM
ACHN; read-out: Log TGI (converted)
  TGI: 3.02 µM
OVCAR-4
  LC50: > 100 µM
OVCAR-4; read-out: GI50
  GI50: 2.2 µM
OVCAR-4; read-out: Log TGI (converted)
  TGI: 9.33 µM
OVCAR-4; read-out: pGI50 (converted)
  GI50: 0.575 µM
